From ChEMBL document CHEMBL1765057, “Pyrazolo[4,3-d]pyrimidine bioisostere of roscovitine: evaluation of a novel selective inhibitor of cyclin-dependent kinases with antiproliferative activity” (J Med Chem, 2011)
Active and inactive are the calls of the source. The rule behind the calls is not given here.

Key:
[1] = molecular target: Cyclin-dependent kinase 7/ cyclin H (Homo sapiens) (UniProt P51946+P50613); assay: Inhibition of human recombinant CDK7/cyclin H/MAT1 at 10 uM; format: protein-complex assay
MCF7 [2] = assay: Cell cycle arrest in human MCF7 cells assessed as accumulation at sub-G1 phase after 24 hrs using propidium iodide and BrdU staining by flow cytometry; format: functional, cell-based
Outline: (§1)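 Subconfluent MCF-7 cells were treated for 24 h at a range of concentrations. They were pulse-labelled with 10 μM BrdU for 30 min at 37 °C, then trypsinized and fixed in ice-cold 70% ethanol. DNA was denatured in 2 M HCl and neutralized with borate. Cells were stained with fluorescein anti-BrdU and with propidium iodide plus RNase A, then analysed by flow cytometry at 488 nm.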

HeLa = assay: Cytotoxicity against human HeLa cells after 72 hrs by fluoroskan ascent microplate reader analysis; format: functional, cell-based
Outline: (§2)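 Cells were grown in DMEM with 10% FCS and 4 mM glutamine at 37 °C under CO2, then plated at densities suited to each line. Compounds were added as 3-fold dilutions in triplicate for 72 h.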

HT-29 = assay: Cytotoxicity against human HT-29 cells after 72 hrs by fluoroskan ascent microplate reader analysis; format: functional, cell-based; conditions: HT-29, 72 h; outline: as §2
[3] = molecular target: Glycogen synthase kinase-3 alpha (Homo sapiens) (UniProt P49840); assay: Inhibition of human recombinant GSK3A at 10 uM
HBL-100 = assay: Cytotoxicity against human HBL100 cells after 72 hrs by fluoroskan ascent microplate reader analysis; format: functional, cell-based; conditions: HBL-100, 72 h; outline: as §2
[4] = molecular target: Cyclin-dependent kinase 1/cyclin B1 (Homo sapiens) (UniProt P06493+P14635); conditions: at 10 µM
[5] = molecular target: CDK9/cyclin T1 (Homo sapiens) (UniProt O60563+P50750); assay: Inhibition of human recombinant CDK9/cyclin T1 at 10 uM; format: protein-complex assay
[6] = molecular target: Glycogen synthase kinase-3 beta (Homo sapiens) (UniProt P49841); assay: Inhibition of human recombinant GSK3B at 10 uM
A549 = assay: Cytotoxicity against human A549 cells after 72 hrs by fluoroskan ascent microplate reader analysis; format: functional, cell-based; conditions: A549, 72 h; outline: as §2
[7] = molecular target: T1, Retinoblastoma-associated protein (Homo sapiens) (UniProt P06400); assay: Inhibition of retinoblastoma protein in human MCF7 cells assessed as reduction of cyclin E level at 2.5 to 40 uM after 24 hrs by immunoblotting; format: cell-based
T1 sequence (whole entry): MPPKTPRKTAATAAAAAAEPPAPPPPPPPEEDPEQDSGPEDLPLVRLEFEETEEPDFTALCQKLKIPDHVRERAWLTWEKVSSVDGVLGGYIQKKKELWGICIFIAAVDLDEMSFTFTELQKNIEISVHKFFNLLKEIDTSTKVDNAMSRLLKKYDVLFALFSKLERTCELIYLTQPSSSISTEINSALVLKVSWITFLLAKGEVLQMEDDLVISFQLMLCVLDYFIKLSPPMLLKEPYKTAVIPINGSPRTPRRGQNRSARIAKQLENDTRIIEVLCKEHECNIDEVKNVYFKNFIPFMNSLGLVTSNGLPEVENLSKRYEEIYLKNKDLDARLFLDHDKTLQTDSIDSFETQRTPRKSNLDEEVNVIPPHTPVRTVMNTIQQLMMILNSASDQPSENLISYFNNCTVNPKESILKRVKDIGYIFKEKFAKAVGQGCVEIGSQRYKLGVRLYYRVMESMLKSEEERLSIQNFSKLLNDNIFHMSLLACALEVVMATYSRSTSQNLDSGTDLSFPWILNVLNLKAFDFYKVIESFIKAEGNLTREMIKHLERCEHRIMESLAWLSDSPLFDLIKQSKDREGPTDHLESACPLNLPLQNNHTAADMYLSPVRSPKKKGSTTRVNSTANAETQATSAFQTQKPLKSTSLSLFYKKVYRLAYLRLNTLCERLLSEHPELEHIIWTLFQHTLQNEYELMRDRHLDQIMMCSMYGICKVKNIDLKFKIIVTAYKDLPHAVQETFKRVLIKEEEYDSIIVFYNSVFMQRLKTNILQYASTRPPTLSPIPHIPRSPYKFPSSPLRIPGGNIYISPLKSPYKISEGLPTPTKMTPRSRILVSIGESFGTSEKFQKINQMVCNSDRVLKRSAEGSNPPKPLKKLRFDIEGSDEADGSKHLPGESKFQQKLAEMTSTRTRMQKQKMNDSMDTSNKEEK
Outline: (§3)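 Asynchronous, exponentially growing MCF-7 cells were exposed 24 h to a range of concentrations. Total lysates were made in Laemmli buffer, run on SDS-PAGE and blotted to nitrocellulose. Membranes were probed overnight at 4 °C with specific or phosphospecific antibodies (pRb S249/T252, S780, S795, S807/811), with tubulin as loading control and ECL detection.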

MCF7 [8] = assay: Cell cycle arrest in human MCF7 cells assessed as accumulation at G2/M phase after 24 hrs using propidium iodide and BrdU staining by flow cytometry; format: functional, cell-based; outline: as §1
MCF7 [9] = assay: Cell cycle arrest in human MCF7 cells assessed as decrease in S phase cell population after 24 hrs using propidium iodide and BrdU staining by flow cytometry; format: functional, cell-based; outline: as §1
U-266 = assay: Cytotoxicity against human U266 cells after 72 hrs by fluoroskan ascent microplate reader analysis; format: functional, cell-based; conditions: U-266, 72 h; outline: as §2
CCRF-CEM = assay: Cytotoxicity against human CEM cells after 72 hrs by fluoroskan ascent microplate reader analysis; format: functional, cell-based; outline: as §2
RPMI-8226 = assay: Induction of apoptosis in human RPMI8226 cells assessed as induction of caspase3 activation at 20 uM after 24 hrs by immunoblot analysis; format: functional, cell-based
[10] = molecular target: Cellular tumor antigen p53 (Homo sapiens) (UniProt P04637); assay: Induction of p53-dependent transcriptional activity in human ARN8 cells assessed as beta-galactosidase activity after 24 hrs by immunofluorescence assay; format: cell-based
Outline: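 ARN8 melanoma cells stably carrying the p53-responsive pRGCΔfoslacZ reporter were exposed to inhibitors for 24 h, permeabilized with 0.3% Triton X-100 for 15 min, and given MUG substrate (final 80 μM). Fluorescence was read at 355/460 nm after 1 h. Data are mean ± SD of three independent experiments.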

A-431 = assay: Cytotoxicity against human A431 cells after 72 hrs by fluoroskan ascent microplate reader analysis; format: functional, cell-based; conditions: A-431, 72 h; outline: as §2
MCF7 [11] = assay: Cell cycle arrest in human MCF7 cells assessed as accumulation at G1 phase after 24 hrs using propidium iodide and BrdU staining by flow cytometry; format: functional, cell-based
Outline: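 Subconfluent cells treated 24 h at varying concentrations, pulsed with 10 μM BrdU for 30 min at 37 °C, then trypsinized, fixed in ice-cold 70% ethanol and DNA denatured in 2 M HCl. After staining with fluorescein anti-BrdU (1:50), propidium iodide (0.1 mg/mL) and RNase A (0.5 mg/mL), cells were read by flow cytometry with a 488 nm laser.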

U2OS = assay: Reduction of homologous recombination in human DR-U2OS-GFP cells expressing I-SceI nuclease at 5 uM after 56 hrs […] relative to control; format: functional
[12] = molecular target: T1, Retinoblastoma-associated protein (Homo sapiens); assay: Inhibition of retinoblastoma protein in human MCF7 cells assessed as reduction of CDK4 level at 2.5 to 40 uM after 24 hrs by immunoblotting; format: cell-based; outline: as §3
[13] = molecular target: T1, Retinoblastoma-associated protein (Homo sapiens); assay: Inhibition of retinoblastoma protein in human MCF7 cells assessed as reduction of CDK6 level at 2.5 to 40 uM after 24 hrs by immunoblotting; format: cell-based; outline: as §3

Sequence of Glycogen synthase kinase-3 alpha (Homo sapiens) (P49840 2-483 limits assumed): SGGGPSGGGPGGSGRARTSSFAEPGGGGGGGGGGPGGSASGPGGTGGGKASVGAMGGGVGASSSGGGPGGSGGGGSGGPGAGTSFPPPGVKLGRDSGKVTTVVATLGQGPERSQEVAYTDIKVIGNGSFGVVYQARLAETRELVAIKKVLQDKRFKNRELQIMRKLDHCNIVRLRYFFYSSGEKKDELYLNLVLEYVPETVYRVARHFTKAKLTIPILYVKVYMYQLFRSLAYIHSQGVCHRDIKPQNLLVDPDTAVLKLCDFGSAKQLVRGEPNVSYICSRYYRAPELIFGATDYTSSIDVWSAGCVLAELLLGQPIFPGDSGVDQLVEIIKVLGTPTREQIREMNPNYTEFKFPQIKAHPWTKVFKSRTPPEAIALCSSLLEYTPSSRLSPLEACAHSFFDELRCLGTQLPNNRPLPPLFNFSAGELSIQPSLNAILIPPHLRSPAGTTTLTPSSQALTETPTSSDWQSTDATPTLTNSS
Sequence of Cyclin-dependent kinase 1/cyclin B1 (Homo sapiens) (P06493 whole entry, looked up): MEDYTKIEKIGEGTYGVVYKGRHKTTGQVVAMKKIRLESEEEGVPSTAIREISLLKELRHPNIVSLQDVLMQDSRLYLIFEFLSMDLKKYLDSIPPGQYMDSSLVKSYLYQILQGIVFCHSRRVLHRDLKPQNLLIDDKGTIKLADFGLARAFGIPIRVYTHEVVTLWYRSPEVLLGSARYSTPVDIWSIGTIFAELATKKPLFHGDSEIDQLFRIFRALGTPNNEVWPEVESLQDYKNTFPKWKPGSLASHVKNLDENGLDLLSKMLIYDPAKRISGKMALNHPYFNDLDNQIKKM
Sequence of Cyclin-dependent kinase 1/cyclin B1 (Homo sapiens) (P14635 whole entry, looked up): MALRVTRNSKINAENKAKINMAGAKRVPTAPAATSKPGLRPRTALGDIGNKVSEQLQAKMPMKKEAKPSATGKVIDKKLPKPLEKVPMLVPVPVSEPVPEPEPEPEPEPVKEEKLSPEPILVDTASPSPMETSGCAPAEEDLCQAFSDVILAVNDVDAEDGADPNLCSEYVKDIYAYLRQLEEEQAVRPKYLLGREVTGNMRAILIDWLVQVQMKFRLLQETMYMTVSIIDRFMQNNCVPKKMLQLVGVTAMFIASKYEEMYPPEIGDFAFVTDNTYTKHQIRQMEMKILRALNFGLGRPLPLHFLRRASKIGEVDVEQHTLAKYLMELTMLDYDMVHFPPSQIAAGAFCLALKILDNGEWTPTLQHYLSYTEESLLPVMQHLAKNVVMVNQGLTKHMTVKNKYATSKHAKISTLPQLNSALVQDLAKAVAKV
Sequence of Glycogen synthase kinase-3 beta (Homo sapiens) (P49841 whole entry, looked up): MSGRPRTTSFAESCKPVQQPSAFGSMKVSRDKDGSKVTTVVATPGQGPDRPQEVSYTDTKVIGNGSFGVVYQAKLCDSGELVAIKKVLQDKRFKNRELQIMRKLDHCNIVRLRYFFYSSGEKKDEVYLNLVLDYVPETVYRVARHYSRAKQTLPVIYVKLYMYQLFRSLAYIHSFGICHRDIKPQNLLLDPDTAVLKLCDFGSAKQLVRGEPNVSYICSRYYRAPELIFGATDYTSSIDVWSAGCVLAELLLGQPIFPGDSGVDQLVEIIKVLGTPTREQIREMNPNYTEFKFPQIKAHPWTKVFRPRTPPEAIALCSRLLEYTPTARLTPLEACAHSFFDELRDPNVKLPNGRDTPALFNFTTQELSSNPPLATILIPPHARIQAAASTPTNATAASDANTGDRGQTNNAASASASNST
Sequence of Cellular tumor antigen p53 (Homo sapiens) (P04637 whole entry, looked up): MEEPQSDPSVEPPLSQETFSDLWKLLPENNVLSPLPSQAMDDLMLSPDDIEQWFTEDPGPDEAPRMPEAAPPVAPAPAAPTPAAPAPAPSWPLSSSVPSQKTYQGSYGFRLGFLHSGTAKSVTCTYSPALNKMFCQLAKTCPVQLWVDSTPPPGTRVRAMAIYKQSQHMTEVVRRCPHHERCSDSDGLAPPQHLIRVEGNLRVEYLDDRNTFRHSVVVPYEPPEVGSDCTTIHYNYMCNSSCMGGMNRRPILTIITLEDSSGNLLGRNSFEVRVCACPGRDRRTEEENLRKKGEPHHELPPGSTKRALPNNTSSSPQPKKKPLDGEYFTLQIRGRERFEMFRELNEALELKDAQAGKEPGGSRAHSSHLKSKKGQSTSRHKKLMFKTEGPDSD

Q: How did the inhibition [1] turn out when `CC[C@H](CO)Nc1nc(NCc2ccccc2)c2[nH]nc(C(C)C)c2n1` was run?
A: 96%

Q: And the Activity (MCF7 [2])?
A: Active

Q: And the IC50 (HeLa)?
A: 6.9 µM

Q: What about the IC50 (HT-29) of the same compound?
A: 6.6 µM

Q: And the inhibition [3]?
A: 32%

Q: And the IC50 (HBL-100)?
A: 11.3 µM

Q: What about the inhibition [4] of the same compound?
A: 84%

Q: What about the inhibition [5] of the same compound?
A: 90%

Q: What about the inhibition [6] of the same compound?
A: 54%

Q: And the IC50 (A549)?
A: 7.1 µM

Q: And the inhibition [7]?
A: inactive

Q: What about the Activity (MCF7 [8]) of the same compound?
A: Active

Q: And the Activity (MCF7 [9])?
A: Active

Q: What about the IC50 (U-266) of the same compound?
A: 4.9 µM

Q: What about the IC50 (CCRF-CEM) of the same compound?
A: 3.8 µM

Q: What about the Activity (RPMI-8226) of the same compound?
A: Active

Q: What about the Activity [10] of the same compound?
A: Dose-dependent effect

Q: What about the IC50 (A-431) of the same compound?
A: 7.7 µM

Q: What about the Activity (MCF7 [11]) of the same compound?
A: inactive

Q: And the inhibition at 5 µM (U2OS)?
A: 66%

Q: What about the inhibition [12] of the same compound?
A: Active

Q: What about the inhibition [13] of the same compound?
A: inactive
